Eleven molecules from the M2OR odorant receptor database can be followed below.

Details in all cases: stereoisomer not certain
The target of assay [1] is T1, OR2AE1 (Homo sapiens) (UniProt Q8NHA4).
T1 sequence (whole entry): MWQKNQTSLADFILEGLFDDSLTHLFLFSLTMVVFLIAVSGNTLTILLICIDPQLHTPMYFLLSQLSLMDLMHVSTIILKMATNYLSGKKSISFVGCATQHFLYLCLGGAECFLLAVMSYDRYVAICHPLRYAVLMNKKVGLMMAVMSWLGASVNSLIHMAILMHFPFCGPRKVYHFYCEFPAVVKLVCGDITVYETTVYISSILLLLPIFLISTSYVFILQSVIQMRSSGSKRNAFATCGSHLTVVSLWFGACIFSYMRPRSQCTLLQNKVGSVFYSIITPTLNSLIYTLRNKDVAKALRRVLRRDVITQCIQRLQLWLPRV
The gist of the method: (§1)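 Each entry records the cell line, G-protein, co-transfected protein and tags used. Methods varied with the source, often transient luciferase assays in mammalian cell lines. A receptor–molecule pair is called responsive (active) if the original authors judged its signal statistically different from baseline and non-responsive (inactive) otherwise.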

For assay [2], the target named is T2, OR2AG1 (Homo sapiens) (UniProt Q9H205).
T2 sequence (whole entry): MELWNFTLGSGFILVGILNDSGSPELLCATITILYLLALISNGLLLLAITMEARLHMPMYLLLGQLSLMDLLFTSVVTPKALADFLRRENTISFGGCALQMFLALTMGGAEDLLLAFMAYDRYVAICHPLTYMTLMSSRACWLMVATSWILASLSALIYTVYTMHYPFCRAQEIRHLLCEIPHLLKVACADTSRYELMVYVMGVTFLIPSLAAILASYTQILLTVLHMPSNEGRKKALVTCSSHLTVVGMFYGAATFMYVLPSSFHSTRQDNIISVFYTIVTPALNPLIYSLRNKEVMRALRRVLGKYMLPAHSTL
The method in brief: as §1

Assay [3] addresses T3, OR2AG2 (Homo sapiens) (UniProt A6NM03).
T3 sequence (whole entry): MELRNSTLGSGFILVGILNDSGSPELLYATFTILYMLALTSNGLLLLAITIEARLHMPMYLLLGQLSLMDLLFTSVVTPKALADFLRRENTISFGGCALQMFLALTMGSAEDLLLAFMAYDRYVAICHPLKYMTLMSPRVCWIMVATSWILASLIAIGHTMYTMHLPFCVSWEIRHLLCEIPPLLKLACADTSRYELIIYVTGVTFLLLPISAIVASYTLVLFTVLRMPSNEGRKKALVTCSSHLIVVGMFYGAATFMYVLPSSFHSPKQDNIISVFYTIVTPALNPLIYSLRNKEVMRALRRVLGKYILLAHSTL
The method in brief: as §1

For assay [4], the target named is T4, OR2AJ1 (Homo sapiens) (UniProt Q8NGZ0).
T4 sequence (whole entry): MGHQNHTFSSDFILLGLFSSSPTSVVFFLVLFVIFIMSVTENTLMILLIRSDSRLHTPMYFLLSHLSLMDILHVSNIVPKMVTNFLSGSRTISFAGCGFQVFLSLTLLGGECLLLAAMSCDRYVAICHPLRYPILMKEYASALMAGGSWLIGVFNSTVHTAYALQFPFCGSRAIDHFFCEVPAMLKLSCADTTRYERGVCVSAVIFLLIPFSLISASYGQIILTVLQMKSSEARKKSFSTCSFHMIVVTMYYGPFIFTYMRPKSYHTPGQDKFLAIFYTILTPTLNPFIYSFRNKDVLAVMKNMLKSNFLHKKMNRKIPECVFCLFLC
The method in brief:
as §1

Assay [5] deals with T5, OR2AK2 (Homo sapiens) (UniProt Q8NG84).
T5 sequence (whole entry): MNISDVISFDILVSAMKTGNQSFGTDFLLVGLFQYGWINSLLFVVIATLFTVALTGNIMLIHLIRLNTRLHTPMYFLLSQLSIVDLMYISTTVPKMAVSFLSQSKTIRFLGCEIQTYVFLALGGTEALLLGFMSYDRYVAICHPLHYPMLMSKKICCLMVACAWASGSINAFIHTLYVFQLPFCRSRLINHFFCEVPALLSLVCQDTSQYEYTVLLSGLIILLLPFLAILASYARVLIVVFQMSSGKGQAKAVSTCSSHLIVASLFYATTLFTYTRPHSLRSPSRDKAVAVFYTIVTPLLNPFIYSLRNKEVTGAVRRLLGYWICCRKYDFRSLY
The method in brief: as §1

The target of assay [6] is T6, OR2AP1 (Homo sapiens) (UniProt Q8NGE2).
T6 sequence (whole entry): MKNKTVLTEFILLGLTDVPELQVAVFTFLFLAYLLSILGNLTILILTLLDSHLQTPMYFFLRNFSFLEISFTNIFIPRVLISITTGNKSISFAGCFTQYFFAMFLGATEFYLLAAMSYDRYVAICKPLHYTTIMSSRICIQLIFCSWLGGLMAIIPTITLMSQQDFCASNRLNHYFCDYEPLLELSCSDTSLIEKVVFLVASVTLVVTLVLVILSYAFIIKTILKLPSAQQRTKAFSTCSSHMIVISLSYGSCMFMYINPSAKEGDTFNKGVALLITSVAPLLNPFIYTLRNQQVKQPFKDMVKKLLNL
The gist of the method:
as §1

Assay [7] concerns the target T7, OR2AT4 (Homo sapiens) (UniProt A6NND4).
T7 sequence (whole entry): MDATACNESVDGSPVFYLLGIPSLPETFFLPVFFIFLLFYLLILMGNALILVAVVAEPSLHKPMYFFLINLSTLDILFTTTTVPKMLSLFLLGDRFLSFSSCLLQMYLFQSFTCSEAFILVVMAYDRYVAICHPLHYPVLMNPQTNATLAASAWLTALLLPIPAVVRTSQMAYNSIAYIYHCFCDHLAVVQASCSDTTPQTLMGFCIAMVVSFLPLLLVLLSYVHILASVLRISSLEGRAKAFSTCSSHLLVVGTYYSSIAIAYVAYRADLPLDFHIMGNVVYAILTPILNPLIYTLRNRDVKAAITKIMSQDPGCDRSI
The method in brief: as §1

The target of assay [8] is T8, OR2B11 (Homo sapiens) (UniProt Q5JQS5).
T8 sequence (whole entry): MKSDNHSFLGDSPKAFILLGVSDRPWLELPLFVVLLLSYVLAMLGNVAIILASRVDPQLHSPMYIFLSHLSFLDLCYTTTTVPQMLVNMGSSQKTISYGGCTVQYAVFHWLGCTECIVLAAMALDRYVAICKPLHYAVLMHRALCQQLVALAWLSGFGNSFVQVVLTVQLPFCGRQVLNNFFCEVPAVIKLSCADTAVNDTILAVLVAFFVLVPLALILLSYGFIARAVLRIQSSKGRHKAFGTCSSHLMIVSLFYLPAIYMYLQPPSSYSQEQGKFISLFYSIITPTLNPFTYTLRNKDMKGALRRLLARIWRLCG
The method in brief:
as §1

Assay [9] deals with T9, OR2B2 (Homo sapiens) (UniProt Q9GZK3).
T9 sequence (whole entry): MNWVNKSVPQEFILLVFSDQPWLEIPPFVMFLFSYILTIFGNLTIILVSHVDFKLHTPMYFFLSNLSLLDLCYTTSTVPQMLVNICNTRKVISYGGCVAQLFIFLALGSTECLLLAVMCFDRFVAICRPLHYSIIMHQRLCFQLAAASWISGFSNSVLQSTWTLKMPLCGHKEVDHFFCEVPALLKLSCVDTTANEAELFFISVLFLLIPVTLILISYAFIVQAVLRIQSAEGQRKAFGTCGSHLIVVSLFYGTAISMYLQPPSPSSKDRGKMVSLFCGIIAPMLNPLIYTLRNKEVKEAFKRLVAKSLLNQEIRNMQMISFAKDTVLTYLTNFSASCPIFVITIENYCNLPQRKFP
The gist of the method:
as §1

For assay [10], the system named is T10, OR2A7.
T10 sequence (whole entry): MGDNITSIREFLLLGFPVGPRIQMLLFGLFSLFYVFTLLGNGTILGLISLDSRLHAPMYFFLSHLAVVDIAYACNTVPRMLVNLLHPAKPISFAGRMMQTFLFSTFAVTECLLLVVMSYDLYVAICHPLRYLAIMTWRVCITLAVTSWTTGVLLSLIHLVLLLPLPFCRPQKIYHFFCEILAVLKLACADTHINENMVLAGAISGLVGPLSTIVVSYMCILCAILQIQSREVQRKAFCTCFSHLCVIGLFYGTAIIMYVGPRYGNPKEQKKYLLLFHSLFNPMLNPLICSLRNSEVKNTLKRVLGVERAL
The gist of the method: as §1

On to `CCC(S)C(C)CO` (stereo not given), for which the “odorant receptor agonist call” value in assay [1], in assay [2], in assay [3], in assay [4], in assay [5] and in assay [6] was “inactive” throughout. In addition, the “odorant receptor agonist call” value in assay [7], in assay [8] and in assay [9] was “inactive” each time.
In the case of `CCCCC(S)C(C)CO` (stereo not given), the “odorant receptor agonist call” value in assay [1], in [2], in assay [3], in assay [4], in [5] and in assay [6] was “inactive” in each case. For the same molecule, the “odorant receptor agonist call” value in assay [7], in [8] and in assay [9] was “inactive” in each case.
Consider `CC1=C(O)C(=O)C(C)O1` (stereo not given), for which the “odorant receptor agonist call” value in [10], in [1], in assay [2], in assay [3], in [5] and in assay [6] was “inactive” throughout. Besides, the “odorant receptor agonist call” value in [7], in assay [8] and in [9] was “inactive” each time.
In the case of `c1coc(CSSCc2ccco2)c1`, the “odorant receptor agonist call” value in assay [8] is “active”.
In the case of `CCCCCOC(=O)CCC`, the “odorant receptor agonist call” value in assay [2] is “inactive”.
For the molecule `CCC1OC(=O)C(O)=C1C` (stereo not given), the “odorant receptor agonist call” value in assay [10], in assay [1], in assay [2], in assay [3], in assay [5] and in [6] was “inactive” in each case. The “odorant receptor agonist call” value in assay [7], in assay [8] and in assay [9] was “inactive” throughout.
Take `CCCC(S)CCOC(C)=O` (stereo not given): the “odorant receptor agonist call” value in [10], in [1], in [2], in assay [3], in assay [5] and in assay [6] was “inactive” each time. Also, the “odorant receptor agonist call” value in assay [7], in [8] and in assay [9] was “inactive” throughout.
Take `CCCC(C)C1OCC(C)(CCC)CO1` (stereo not given): in assay [2], the “odorant receptor agonist call” value was “inactive”.
As for `CC(CO)CS` (stereo not given), the “odorant receptor agonist call” value in assay [1], in assay [2], in [3], in assay [4], in [5] and in assay [6] was “inactive” in each case. Also, the “odorant receptor agonist call” value in assay [7], in [8] and in [9] was “inactive” in each case.
For the molecule `CC1CCCCCCCCCCCCC(=O)C1` (stereo not given), the “odorant receptor agonist call” value in assay [1], in assay [2], in assay [3], in assay [4], in assay [5] and in assay [6] was “inactive” in each case. Also, the “odorant receptor agonist call” value in [7], in assay [8] and in assay [9] was “inactive” throughout.
In the case of `CC1=NC(C)C(C)S1` (stereo not given), the “odorant receptor agonist call” value in assay [10], in assay [1], in [2], in assay [3], in assay [5] and in assay [6] was “inactive” in each case. For the same molecule, the “odorant receptor agonist call” value in assay [7], in [8] and in assay [9] was “inactive” each time.
